The source made the active and inactive calls. The calls are words filed in the database; no cut-off is given here.
test system: Mus musculus; test: Antiinflammatory activity in CD1 mouse at 2 uM, po; assay type: functional, organism-based; settings: not given
How it was run: (§1)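 Male CD-1 mice, 3 per group, were given a single oral gavage of 2 μmole triterpenoid in DMSO. The read-out was heme oxygenase-1 (HO-1) induction in the liver.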

With `C=C(C)[C@@H]1CC[C@]2(C(=O)n3ccnc3)CC[C@]3(C)C(CC[C@@H]4[C@@]5(C)C=C(C#N)C(=O)C(C)(C)[C@@H]5CC[C@]43C)[C@@H]12` (stereo partly drawn) the Activity was “Active”.

test system: RAW; test: Inhibition of nitric oxide production in IFN-gamma stimulated RAW 264.7 cells; assay type: functional, cell-based; settings: Mus musculus

Going from `C=C(C)[C@@H]1CC[C@]2(C(=O)N(C)C)CC[C@]3(C)C(CC[C@@H]4[C@@]5(C)C=C(C#N)C(=O)C(C)(C)[C@@H]5CC[C@]43C)[C@@H]12` (stereo partly drawn) to `C=C(C)[C@@H]1CC[C@]2(C(=O)O)CC[C@]3(C)C(CC[C@@H]4[C@@]5(C)C=C(C#N)C(=O)C(C)(C)[C@@H]5CC[C@]43C)[C@@H]12` (stereo partly drawn), the IC50 rises from 30 nM to 200 nM (6.7-fold). The first is the more potent here.

Compared with `C=C(CF)[C@@H]1CC[C@]2(C(=O)OC)CC[C@]3(C)C(CC[C@@H]4[C@@]5(C)C=C(C(=O)O)C(=O)C(C)(C)[C@@H]5CC[C@]43C)[C@@H]12` (stereo partly drawn), `C=C(CO)[C@@H]1CC[C@]2(C(=O)OC)CC[C@]3(C)C(CC[C@@H]4[C@@]5(C)C=C(C(=O)O)C(=O)C(C)(C)[C@@H]5CC[C@]43C)[C@@H]12` (stereo partly drawn) is 3-fold higher in IC50: 300 nM for the first, 900 nM for the second. The first is the more potent here.

Going from `C=C(C)[C@@H]1CC[C@]2(C(=O)n3ccnc3)CC[C@]3(C)C(CC[C@@H]4[C@@]5(C)C=C(C#N)C(=O)C(C)(C)[C@@H]5CC[C@]43C)[C@@H]12` (stereo partly drawn) to `C=C(C)[C@@H]1CC[C@]2(C(=O)n3ccnc3C)CC[C@]3(C)C(CC[C@@H]4[C@@]5(C)C=C(C#N)C(=O)C(C)(C)[C@@H]5CC[C@]43C)[C@@H]12` (stereo partly drawn), the IC50 rises from 30 nM to 50 nM (1.7-fold). The first is the more potent here.

Compared with `C=C(C)[C@@H]1CC[C@]2(C(=O)OC)CC[C@]3(C)C(CC[C@@H]4[C@@]5(C)C=C(C(=O)OC)C(=O)C(C)(C)[C@@H]5CC[C@]43C)[C@@H]12` (stereo partly drawn), `C=C(CF)[C@@H]1CC[C@]2(C(=O)OC)CC[C@]3(C)C(CC[C@@H]4[C@@]5(C)C=C(C(=O)OC)C(=O)C(C)(C)[C@@H]5CC[C@]43C)[C@@H]12` (stereo partly drawn) is 2-fold lower in IC50: 600 nM for the first, 300 nM for the second.

Going from `C=C(C)[C@@H]1CC[C@]2(C(=O)NC)CC[C@]3(C)C(CC[C@@H]4[C@@]5(C)C=C(C#N)C(=O)C(C)(C)[C@@H]5CC[C@]43C)[C@@H]12` (stereo partly drawn) to `C=C(C)[C@@H]1CC[C@]2(C(N)=O)CC[C@]3(C)C(CC[C@@H]4[C@@]5(C)C=C(C#N)C(=O)C(C)(C)[C@@H]5CC[C@]43C)[C@@H]12` (stereo partly drawn), the IC50 falls from 50 nM to 30 nM (1.7-fold).

Compared with `C=C(C)[C@@H]1CC[C@]2(C(=O)n3ccnc3CC)CC[C@]3(C)C(CC[C@@H]4[C@@]5(C)C=C(C#N)C(=O)C(C)(C)[C@@H]5CC[C@]43C)[C@@H]12` (stereo partly drawn), `C=C(C)[C@@H]1CC[C@]2(C(=O)OCC)CC[C@]3(C)C(CC[C@@H]4[C@@]5(C)C=C(C#N)C(=O)C(C)(C)[C@@H]5CC[C@]43C)[C@@H]12` (stereo partly drawn) is 1.5-fold lower in IC50: 30 nM for the first, 20 nM for the second. The second is the more potent here.

Going from `C=C(CO)[C@@H]1CC[C@]2(C(=O)OC)CC[C@]3(C)C(CC[C@@H]4[C@@]5(C)C=C(C(=O)OC)C(=O)C(C)(C)[C@@H]5CC[C@]43C)[C@@H]12` (stereo partly drawn) to `C=C(C)[C@@H]1CC[C@]2(C(=O)OC)CC[C@]3(C)C(CC[C@@H]4[C@@]5(C)C=C(C(=O)O)C(=O)C(C)(C)[C@@H]5CC[C@]43C)[C@@H]12` (stereo partly drawn), the IC50 falls from 1000 nM to 300 nM (3.3-fold).

Work on `C=C(C)[C@@H]1CC[C@]2(C(=O)OC)CC[C@]3(C)C(CC[C@@H]4[C@@]5(C)C=C(C#N)C(=O)C(C)(C)[C@@H]5CC[C@]43C)[C@@H]12` (stereo partly drawn) yielded an IC50 of 30 nM.

In the case of `C=C(C)[C@@H]1CC[C@]2(C(=O)O)CC[C@]3(C)[C@H](CC[C@@H]4[C@@]5(C)CC[C@H](O)C(C)(C)[C@@H]5CC[C@]43C)[C@@H]12`, the Activity is reported as “inactive”.

target: T1, Heme oxygenase 1 (Mus musculus) (UniProt P14901); test: Induction of liver HO1 in CD1 mouse at 2 uM, po after 6 hrs; assay type: organism-based; settings: not given; how it was run: as §1
T1 sequence (whole entry): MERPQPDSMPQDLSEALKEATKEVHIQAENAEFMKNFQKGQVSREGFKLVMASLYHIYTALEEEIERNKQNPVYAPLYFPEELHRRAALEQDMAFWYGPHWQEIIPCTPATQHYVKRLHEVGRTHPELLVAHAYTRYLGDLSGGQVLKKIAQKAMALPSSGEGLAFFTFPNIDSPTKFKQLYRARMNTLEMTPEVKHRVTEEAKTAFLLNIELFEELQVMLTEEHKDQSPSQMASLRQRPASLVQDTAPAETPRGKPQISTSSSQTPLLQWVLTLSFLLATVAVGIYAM

For `C=C(C)[C@@H]1CC[C@]2(C(=O)n3ccnc3)CC[C@]3(C)C(CC[C@@H]4[C@@]5(C)C=C(C#N)C(=O)C(C)(C)[C@@H]5CC[C@]43C)[C@@H]12` (stereo partly drawn), the Activity was “Active”.
